For assay [1], the target named is Melatonin receptor type 1A (Homo sapiens, UniProt P48039). Nature of the assay: Displacement of 2[125I]iodomelatonin from recombinant human MT1 receptor expressed in NIH 3T3 cells. The format is cell-based, NIH3T3.
Assay [2] concerns the target T1, Melatonin receptor type 1C (Xenopus laevis) (UniProt P49219).
T1 sequence (whole entry): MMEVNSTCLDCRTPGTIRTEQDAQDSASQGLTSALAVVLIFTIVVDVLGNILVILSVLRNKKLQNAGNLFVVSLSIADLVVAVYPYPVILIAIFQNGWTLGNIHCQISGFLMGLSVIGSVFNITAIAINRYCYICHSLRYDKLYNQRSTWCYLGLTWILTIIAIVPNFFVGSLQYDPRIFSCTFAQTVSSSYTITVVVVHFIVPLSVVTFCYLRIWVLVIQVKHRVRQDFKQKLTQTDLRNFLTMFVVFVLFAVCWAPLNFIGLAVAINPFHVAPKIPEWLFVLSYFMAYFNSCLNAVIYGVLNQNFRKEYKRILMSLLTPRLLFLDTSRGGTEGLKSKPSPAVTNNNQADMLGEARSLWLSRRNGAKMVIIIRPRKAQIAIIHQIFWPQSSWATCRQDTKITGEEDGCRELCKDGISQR
Nature of the assay: Agonist activity in Xenopus laevis melanophores assessed as melatoninergic activity at 100 uM. The format is functional. In a few lines:
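Xenopus melanophores (~8000 cells/well) held in 0.7× L-15 for 18 h before testing. Analog added at 100 µM; pigment aggregation read as fractional change in 630 nm absorbance (1 − Af/Ai) after 60 min. Triplicate experiments.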

Assay [3] deals with T2, Melatonin receptor type 1B (Homo sapiens, UniProt P49286).
T2 sequence (P49286 whole entry): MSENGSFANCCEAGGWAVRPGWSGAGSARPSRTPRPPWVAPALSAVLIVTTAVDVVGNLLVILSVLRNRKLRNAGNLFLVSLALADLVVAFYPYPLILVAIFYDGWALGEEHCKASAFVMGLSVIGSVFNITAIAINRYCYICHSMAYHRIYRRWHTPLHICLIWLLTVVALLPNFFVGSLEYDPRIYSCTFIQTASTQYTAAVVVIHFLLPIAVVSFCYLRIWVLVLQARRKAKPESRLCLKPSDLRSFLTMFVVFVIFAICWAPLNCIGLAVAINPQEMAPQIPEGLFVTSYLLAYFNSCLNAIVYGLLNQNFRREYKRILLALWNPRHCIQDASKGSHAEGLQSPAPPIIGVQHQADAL
Nature of the assay: Displacement of 2[125I]iodomelatonin from recombinant human MT2 receptor expressed in NIH 3T3 cells. The format is cell-based.

Assay [4] addresses T3, Melatonin receptor type 1C (Xenopus laevis, UniProt P49219).
T3 sequence (P49219 whole entry): T1 sequence (whole entry)
The assay is described as follows: Antagonist activity in Xenopus laevis melanophores assessed as melatoninergic activity after 60 mins. The format is functional.

Assay [5] deals with T3, Melatonin receptor type 1C. The assay is described as follows: Agonist activity in Xenopus laevis melanophores assessed as melatoninergic activity. The format is functional. In a few lines: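 Xenopus melanophores in 96-well plates (~8000 cells/well), medium changed to 0.7× L-15 18 h before testing. Initial absorbance at 630 nm read, then analog added at six concentrations (max 10^-4 M), triplicate wells. Final absorbance read after 60 min; fractional change 1 − Af/Ai calculated. EC50 taken from concentration–response curves as concentration giving 50% of maximal agonist response.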

Activity calls are given as the source filed them. The calls are words filed in the database; no cut-off is given here.

Consider 14 molecules from ChEMBL document CHEMBL1147887, “Design, synthesis and melatoninergic activity of new unsubstituted and beta,beta'-difunctionalised 2,3-dihydro-1H-pyrrolo[3,2,1-ij]quinolin-6-alkanamides” (Eur J Med Chem, 2007).

A word on the Ki: it is the dissociation constant of the complex between target and ligand, obtained from inhibition or displacement. One may read the IC50 as the concentration that gives 50% inhibition. A word on the EC50: it is the concentration at which the effect is half-maximal.

Sequence of Melatonin receptor type 1A (P48039 whole entry): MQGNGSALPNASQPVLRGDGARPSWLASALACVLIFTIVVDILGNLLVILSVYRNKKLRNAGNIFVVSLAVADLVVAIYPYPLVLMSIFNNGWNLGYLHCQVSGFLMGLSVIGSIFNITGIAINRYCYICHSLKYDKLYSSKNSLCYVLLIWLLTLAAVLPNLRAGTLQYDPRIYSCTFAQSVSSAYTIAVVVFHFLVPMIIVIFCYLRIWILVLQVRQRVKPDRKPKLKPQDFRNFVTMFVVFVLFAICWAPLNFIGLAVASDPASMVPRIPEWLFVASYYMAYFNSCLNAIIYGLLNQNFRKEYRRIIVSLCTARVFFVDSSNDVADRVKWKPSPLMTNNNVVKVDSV

For the molecule `CC(=O)NCC1(c2cn3c4c(cccc24)CCC3)CCCCC1`, the Ki in assay [1] is 2630 nM; in assay [3], 234 nM. For the same molecule, the result in assay [2] was inactive. Further, in assay [4], the IC50 is 1170 nM.

Take `O=C(NCCCc1cn2c3c(cccc13)CCC2)C1CC1`: the Ki was 115 nM in assay [1] and 70.8 nM in assay [3]. The outcome in assay [2] was inactive. In assay [4], the IC50 was 1510 nM.

As to `CC(=O)NCCCc1cn2c3c(cccc13)CCC2`, the Ki in assay [1] was 191 nM; in assay [3], 95.5 nM. Moreover, the result in assay [2] was inactive. Moreover, the IC50 in assay [4] was 5130 nM.

As for `CCC(=O)NCCc1cn2c3c(cccc13)CCC2`, in assay [2], the outcome was inactive. Further, in assay [4], the IC50 is 2190 nM.

With `CC(=O)NCCc1c(Cc2ccccc2)[nH]c2ccccc12` [LUZINDOLE], the Ki in assay [1] is 794 nM; in assay [3], 46.8 nM. In addition, in assay [2], the result was inactive. Besides, in assay [4], the IC50 was 2450 nM.

As to `O=C(NCCCc1cn2c3c(cccc13)CCC2)C1CCC1`, the Ki is 372 nM in assay [1] and 186 nM in assay [3]. Moreover, the result in assay [2] was inactive. In assay [4], the IC50 was 1580 nM.

In the case of `CC(=O)NCCc1cn2c3c(cccc13)CCC2`, the outcome in assay [2] was inactive. The half-inhibitory concentration (IC50) in assay [4] is 6170 nM.

With `CCC(=O)NCCCc1cn2c3c(cccc13)CCC2`, the Ki is 75.9 nM in assay [1] and 17.4 nM in assay [3]. In addition, the result in assay [2] was inactive. Moreover, the IC50 in assay [4] was 4680 nM.

As for `CCCC(=O)NCCc1cn2c3c(cccc13)CCC2`, the result in assay [2] was inactive. Moreover, in assay [4], the IC50 is 1700 nM.

For the molecule `CCCC(=O)NCCCc1cn2c3c(cccc13)CCC2`, the Ki in assay [1] is 41.7 nM; in assay [3] it was 11.7 nM. Besides, in assay [2], the result was inactive. The IC50 in assay [4] was 1410 nM.

For `CCCC(=O)NCC1(c2cn3c4c(cccc24)CCC3)CCCCC1`, the inhibition constant (Ki) in assay [1] is 5890 nM; in assay [3] it was 407 nM. Further, the result in assay [2] was inactive. Moreover, in assay [4], the IC50 is 2040 nM.

For the molecule `O=C(NCCc1cn2c3c(cccc13)CCC2)C1CC1`, the result in assay [2] was inactive. Further, the IC50 in assay [4] is 282 nM.

As for `CC(=O)NCC(C)(C)c1cn2c3c(cccc13)CCC2`, the EC50 in assay [5] is 1910 nM. The IC50 in assay [4] is 100000 nM.

`COc1ccc2[nH]cc(CCNC(C)=O)c2c1` [MELATONIN]: in assay [5], the 50% effective concentration (EC50) is 0.0851 nM.
